The source made the active and inactive calls.
Columns and labels:
Poliovirus 1 = test: Antiviral activity against Polio virus type1 Sabin strain Chat infected in african green monkey Vero cells after 2 days by plaque reduction assay; format: functional, organism-based, Human poliovirus 1 strain Sabin; details: Enterovirus C, 48 h
[1] = Cytotoxicity against african green monkey Vero cells; format: cell-based; details: chlorocebus sabaeus
Method in brief: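 Vero 76 monolayers exposed to serial compound dilutions, run in parallel on the same 24-well plates as the plaque-reduction assays. CC50 is the concentration reducing viability of mock-infected cells by 50%.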

[2] = Cytotoxicity against MDBK cells after 48 to 96 hrs by MTT assay; format: cell-based, Bos taurus; details: cattle, MDBK cells
Method in brief: (§1)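 Cell seeding: MDBK at 6 × 10^5 cells/mL in MEM-E with 10% horse serum and 1 mM Na pyruvate; BHK at 1 × 10^6 cells/mL in MEM-E with 10% FBS. Serial compound dilutions, 37 °C, 5% CO2. Viability of mock-infected cells by MTT after 48–96 h; CC50 is the concentration reducing viability by 50%.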

Yellow fever virus = test: Antiviral activity against Yellow fever virus 17D infected in BHK cells assessed as protection from virus-induced cytopathogenicity after 3 to 4 days by MTT method; format: functional, organism-based
[3] = test system: Human immunodeficiency virus 1; test: Antiviral activity against HIV1 3B infected in human MT4 cells assessed as protection from virus-induced cytopathogenicity after 4 days by MTT method; format: functional, organism-based
Method in brief: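 MT-4 cells, 1 × 10^4/well in RPMI with or without serial compound dilutions, infected with HIV-1 IIIB, 100 CCID50 (m.o.i. 0.01). Protection from virus-induced cytopathogenicity read by MTT.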

[4] = Selectivity index, ratio of CC50 for human MT4 cells to EC50 for Bovine viral diarrhea virus NADL; format: toxicity, cell-based; details: read-out: Ratio CC50/EC50
Human alphaherpesvirus 1 = test: Antiviral activity against HSV1 KOS infected in african green monkey Vero cells after 3 days by plaque reduction assay; format: functional, organism-based; details: Human alphaherpesvirus 1, KOS, 72 h
Method in brief: (§2)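 Plaque reduction assay. Vero 76 cells at 2 × 10^5/well, grown overnight to confluence in D-MEM with 10% FBS. Infected 2 h with 50–100 PFU/well, unadsorbed virus removed. Overlay of D-MEM with 1% inactivated FBS and 0.75% methylcellulose, with or without serial compound dilutions. Incubated at 37 °C for 3 days (HSV-1 KOS, CVB-2 Ohio-1) or 5 days (RSV A2). Fixed and stained with crystal violet in 50% ethanol; plaques counted; EC50 by linear regression.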

[5] = Selectivity index, ratio of CC50 for MDBK cells to EC50 for Bovine viral diarrhea virus NADL; format: toxicity, cell-based; details: cattle, read-out: Ratio CC50/EC50
[6] = Cytotoxicity against BHK cells after 48 to 96 hrs by MTT assay; format: cell-based, Mesocricetus auratus; details: hamster; method in brief: as §1
[7] = Cytotoxicity against human MT4 cells after 96 hrs by MTT assay; format: cell-based; details: MT4 cells
Method in brief: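 Exponentially growing MT-4 cells at 1 × 10^5 cells/mL in RPMI-1640 with 10% FCS, exposed to serial compound dilutions at 37 °C, 5% CO2. Viability by MTT after 96 h; CC50 is the concentration reducing viability of mock-infected cells by 50%.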

Coxsackievirus B2 = test: Antiviral activity against Human coxsackievirus B2 Ohio-1 infected in african green monkey Vero cells after 3 days by plaque reduction assay; format: functional, organism-based, Coxsackievirus B2 (strain Ohio-1); details: Enterovirus B, Vero, 72 h; method in brief: as §2
[8] = test system: Vesicular stomatitis virus; test: Antiviral activity against VSV Indiana lab infected in african green monkey Vero cells after 2 days by plaque reduction assay; format: functional, organism-based
[9] = test system: Bovine viral diarrhea virus 1; test: Antiviral activity against Bovine viral diarrhea virus NADL infected in MDBK cells assessed as protection from virus-induced cytopathogenicity after 3 to 4 days by MTT method; format: functional, organism-based, Bovine viral diarrhea virus 1-NADL; details: Bovine viral diarrhea virus isolates and strains, MDBK
Method in brief: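 Cytopathogenicity protection assay. MDBK cells at 3 × 10^4/well, grown overnight to confluence. Infected with BVDV NADL at m.o.i. 0.01 in MEM-E with 0.5% inactivated FBS, 1 mM Na pyruvate and 1% kanamycin. Serial compound dilutions added after 1 h. After 3–4 days at 37 °C, viability read by MTT; EC50 is the concentration giving 50% protection.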

[10] = Selectivity index, ratio of CC50 for african green monkey Vero cells to EC50 for Human coxsackievirus B2 Ohio-1; format: toxicity, cell-based; details: read-out: Ratio CC50/EC50
[11] = Selectivity index, ratio of CC50 for human MT4 cells to EC50 for Human coxsackievirus B2 Ohio-1; format: toxicity, cell-based; details: read-out: Ratio CC50/EC50
[12] = test system: Respiratory syncytial virus; test: Antiviral activity against RSV A2 infected in african green monkey Vero cells after 5 days by plaque reduction assay; format: functional, organism-based; details: for EC50: human respiratory syncytial virus, A2, Vero, 120 h; method in brief: as §2
[13] = test system: Mammalian orthoreovirus 1; test: Antiviral activity against Reovirus 1 3651 infected in BHK21 cells assessed as protection from virus-induced cytopathogenicity after 3 to 4 days by MTT method; format: functional, organism-based; details: for Activity: BHK-21
Vaccinia virus = test: Antiviral activity against Vaccinia virus Elstree-Lister infected in african green monkey Vero cells after 3 days by plaque reduction assay; format: functional, organism-based; details: Orthopoxvirus vaccinia; for EC50: 72 h

Compound | EC50 (Poliovirus 1) [µM] | CC50 [1] [µM] | CC50 [2] [µM] | EC50 (Yellow fever virus) [µM] | Activity [3] | EC50 (Human alphaherpesvirus 1) [µM] | CC50 [6] [µM] | CC50 at 96 h [7] [µM] | EC50 (Coxsackievirus B2) [µM] | Activity [8] | EC50 [9] [µM] | selectivity ratio [10] | selectivity ratio [11] | Activity [13] | Activity (Vaccinia virus) | Activity [12] | other results
CCN(CC)CC(=O)Nc1ccc(-c2nc3cc(C(F)(F)F)ccc3[nH]2)cc1 | > 24 | 24 | 13 | 7 | inactive | 24 | 23 | 8 | > 24 | inactive | 2 | – | – | – | – | – | selectivity ratio [4]: 4; selectivity ratio [5]: 6.5
O=C(CN1CCCC1)Nc1ccc(-c2nc3cc(Cl)c(Cl)cc3[nH]2)cc1 | 25 | > 100 | 16 | > 64 | inactive | > 100 | 64 | 8 | 1.5 | inactive | 2.5 | > 67 | 5.3 | – | – | – | –
Nc1ccc(-c2nc3cc(Cl)c(Cl)cc3[nH]2)cc1 | > 100 | ≥ 100 | 7.5 | > 30 | inactive | 28 | 30 | 17 | 11 | inactive | 1 | – | – | – | – | – | selectivity ratio [4]: 17; selectivity ratio [5]: 7.5; EC50 [12]: 10 µM
CC(=O)Nc1ccc(-c2nc3cc(C(F)(F)F)ccc3n2C)cc1 | 14 | > 100 | 46 | > 100 | inactive | 49 | > 100 | 15 | 2.5 | inactive | > 46 | > 40 | 6 | inactive | inactive | inactive | –
CCN(CC)CC(=O)Nc1ccc(-c2nc3cc(C(F)(F)F)ccc3n2C)cc1 | 35 | 90 | 57 | 7 | inactive | > 90 | 16 | 9 | 21 | inactive | 10 | – | – | inactive | inactive | inactive | –
O=C(CN1CCCC1)Nc1ccc(-c2nc3cc(C(F)(F)F)ccc3[nH]2)cc1 | > 100 | > 100 | 15 | 7 | inactive | > 100 | 29 | 18 | > 100 | inactive | 3 | – | – | – | – | – | selectivity ratio [4]: 6; selectivity ratio [5]: 5
CCC(=O)Nc1ccc(-c2nc3cc(C(F)(F)F)ccc3n2C2CCCCC2)cc1 | 30 | > 100 | 18 | > 15 | inactive | > 100 | 15 | 17 | 7 | inactive | > 18 | – | – | inactive | inactive | inactive | –
CCC(=O)Nc1ccc(-c2nc3cc(C(F)(F)F)ccc3n2C23CC4CC(CC(C4)C2)C3)cc1 | > 100 | > 100 | > 100 | > 100 | inactive | > 100 | > 100 | 86 | > 100 | inactive | > 100 | – | – | inactive | inactive | inactive | –
Cn1c(-c2ccc(NC(=O)CN3CCN(c4ccccc4)CC3)cc2)nc2cc(C(F)(F)F)ccc21 | 2 | 30 | 1.4 | > 100 | inactive | > 30 | 100 | 1.5 | 3 | inactive | > 1.4 | – | – | inactive | inactive | inactive | –
Cn1c(-c2ccc(N)cc2)nc2cc(C(F)(F)F)ccc21 | 20 | > 100 | 74 | > 85 | inactive | > 100 | 85 | 20 | 14 | inactive | 69 | – | – | inactive | inactive | inactive | –
Nc1ccc(-c2nc3cc(C(F)(F)F)ccc3n2C23CC4CC(CC(C4)C2)C3)cc1 | > 60 | 60 | 19 | > 16 | inactive | > 60 | 16 | 19 | 11 | inactive | 7 | – | – | inactive | inactive | inactive | –
COc1cc(OC)cc(-c2nc3cc(C(F)(F)F)ccc3[nH]2)c1 | > 100 | > 100 | > 100 | > 100 | inactive | > 100 | > 100 | 19 | 3 | inactive | > 100 | > 33 | 6.3 | – | – | – | EC50 (Vaccinia virus): > 100 µM; EC50 [12]: 10 µM
CCC(=O)Nc1ccc(-c2nc3cc(C(F)(F)F)ccc3[nH]2)cc1 | > 100 | > 100 | > 100 | > 100 | inactive | > 100 | 100 | ≥ 100 | 4 | inactive | > 100 | > 25 | ≥ 25 | – | – | – | –
Oc1ccc(-c2nc3cc(C(F)(F)F)ccc3[nH]2)cc1 | 24 | > 100 | 51 | 12 | inactive | 25 | > 100 | 17 | 5 | inactive | > 51 | – | – | – | – | – | EC50 ([13]; Mammalian orthoreovirus 1, 3651, BHK-21): 7 µM; EC50 (Vaccinia virus): > 100 µM; EC50 [12]: 20 µM
CC(=O)Nc1ccc(-c2nc3cc(C(F)(F)F)ccc3[nH]2)cc1 | 16 | 50 | 50 | > 53 | inactive | 7 | 53 | 19 | 3 | inactive | 1.3 | 17 | 6.3 | – | – | – | selectivity ratio [4]: 15; selectivity ratio [5]: 39
COc1cccc(-c2nc3cc(C(F)(F)F)ccc3[nH]2)c1 | > 100 | > 100 | 28 | > 90 | inactive | 12 | 90 | 19 | 4 | inactive | > 28 | > 25 | 4.8 | – | – | – | EC50 (Vaccinia virus): > 100 µM; EC50 [12]: 7 µM

From ChEMBL document CHEMBL1156237, “Antiviral activity of benzimidazole derivatives. II. Antiviral activity of 2-phenylbenzimidazole derivatives” (Bioorg Med Chem, 2010)
